A selection: hits, their analogues and other compounds. The true share with any hit is near 1.2%.
TRPML3 ag: human TRPML3 channel agonists, primary screen, cell-based, HEK293 TRPML3-YFP, Fluo-8 calcium fluorescence, 3 µM | Mucolipin-3 (Homo sapiens), Q8TDD5 | 100% = the carbachol control signal | activation, % at 3 µM | 0.29% of 220,000 active;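 active means activation above its plate's cutoff, the mean activation of the plate's test wells plus 3 SD, cut at about 12% in these data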;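 further: 0% = DMSO only wells and 100% = carbachol wells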
Target sequence (Q8TDD5 whole entry, looked up): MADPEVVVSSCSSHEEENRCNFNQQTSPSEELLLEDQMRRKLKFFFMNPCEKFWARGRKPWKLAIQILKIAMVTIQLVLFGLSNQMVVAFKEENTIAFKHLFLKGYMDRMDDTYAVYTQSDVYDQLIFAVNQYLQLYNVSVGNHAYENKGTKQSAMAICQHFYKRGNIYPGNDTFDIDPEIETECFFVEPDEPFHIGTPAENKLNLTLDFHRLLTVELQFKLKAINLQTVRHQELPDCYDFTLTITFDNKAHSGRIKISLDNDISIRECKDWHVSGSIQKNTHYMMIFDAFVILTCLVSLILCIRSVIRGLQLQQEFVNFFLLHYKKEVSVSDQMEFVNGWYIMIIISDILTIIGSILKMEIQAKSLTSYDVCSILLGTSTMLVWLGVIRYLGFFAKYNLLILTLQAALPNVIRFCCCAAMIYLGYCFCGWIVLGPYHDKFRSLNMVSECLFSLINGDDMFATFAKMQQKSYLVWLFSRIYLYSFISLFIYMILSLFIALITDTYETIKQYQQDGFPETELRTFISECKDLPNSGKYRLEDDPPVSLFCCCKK
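system = HEK293 cells stably carrying human TRPML3-YFP | doses = one concentration, 3 µM nominal, 0.3% DMSO | timing = dye loading 1 h 37 °C then 30 min ambient, 125 s read | detection = Fluo-8 calcium dye fluorescence, ex 470-495, em 515-575 nm | benchmarks = high control carbachol 87 µM, low control DMSO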
TRPN1 ag: zebrafish TRPN1 channel agonists, primary screen, cell-based, HEK293, calcium fluorescence | activation, % at 3 µM | HEK293 zebrafish TRPN1-YFP, Fluo-8 calcium fluorescence; 100% = response to 87 µM carbachol | transient receptor potential cation channel N1 (TRPN1/NompC), Danio rerio | 0.18% of 220,000 active | AID 1424, 2008;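 active means activation above its plate's cutoff, the mean activation of test wells on that plate plus 3 SD, cut at about 19% in these data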;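 further: 0% = DMSO alone and 100% = 87 µM carbachol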
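System: zebrafish TRPN1-YFP in HEK293 cells / Dosing: 3 µM single point / Timing: dye loading 1 h at 37 °C, then 30 min room temperature / Signal: Fluo-8 calcium fluorescence, excitation 470-495 nm, emission 515-575 nm / Read-out basis: percent activation from peak over basal fluorescence ratio, control-normalized / Control set: high carbachol 87 µM, low DMSO alone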
CHO-K1 Ca antag: nonselective inhibitor or artifact in parental CHO-K1 cells; ATP-induced calcium, Fluo-8 fluorescence; inhibition, % at 3 µM; 0.6% of 360,000 active;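 active means inhibition above a per-plate cutoff, the plate's mean sample inhibition plus 3 SD, cut at about 24% in these data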;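 further: 0% = DMSO plus EC80 ATP and 100% = DMSO alone without ATP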
M1 PAM parental: nonselective calcium activators in parental CHO-K1 cells, primary screen, counter-screen for M1 PAM project, cell-based, Fluo-8 calcium fluorescence, full deck, 1536-well; ATP EC20; 0% at ATP EC20, 100% at ATP max; activation, % at 3 µM; 0.02% of 360,000 active;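 active means activation above the run cutoff, the mean activation of all test compounds plus 3 SD, cut at about 40% in these data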;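 further: peak over basal fluorescence ratio in a 140 s read after ATP addition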
M1 ag parental: counter-screen for M1 agonists: effect in parental CHO-K1 cells | Fluo-8 calcium fluorescence; scaled to maximal ATP response, vehicle zero | activation, % at 3 µM | 0.48% of 360,000 active | AID 602248, 2012; in the data active means activation above about 15%;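 further: untransfected CHO-K1 host cells lacking M1 receptor as counterscreen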
* marks the source's active call; other numbers are inactive results; nt = no result given.

SMILES	TRPML3 ag	TRPN1 ag	CHO-K1 Ca antag	M1 PAM parental	M1 ag parental
O=c1[nH]cnc2c1nnn2C1OC(CO)C(O)C1O (centres undefined)	nt	nt	-4	22	0
COc1ccc(NC(=O)COc2ccc(N(C)S(=O)(=O)c3ccc(Cl)cc3)cc2)cc1OC	nt	nt	27*	-20	14
CCN(CC)C(=O)C1=C(C)N(CCCOC)C(=O)C(CC(=O)NCCCN(C)C)C1 (centres undefined)	nt	nt	11	-3	0
CC(C)c1ccc(C2c3[nH]c4ccccc4c3C[C@H]3C(=O)N(c4ccccc4C(=O)N4CCC[C@H]4C(=O)O)C(=O)N23)cc1 (some centres undefined)	nt	nt	25*	-17	0
O=C1NC(Cc2ccc(O)cc2)c2nc3cc(F)c(F)cc3c(=O)n2-c2cc3ccccc3cc21 (centres undefined)	nt	nt	35*	-10	1
COc1ccccc1/C=C/CN1CCC(n2nccc2NC(=O)CCc2ccccc2)CC1	nt	nt	24*	-16	15*
CC(C)OC(=O)c1c2c(n3ccccc13)C(=O)c1ccccc1C2=O	5	10	4	14	18*
COCCNC(=O)C1CCCN(C(=O)c2ccc(SC(F)(F)F)cc2)CC1 (centres undefined)	nt	nt	-10	-5	0
Cc1ccc(C(=O)CSC2=C(C#N)C(c3ccco3)C3=C(CCCC3=O)N2)cc1 (centres undefined)	0	-1	-7	8	0
CCN(CC)C(=O)CCNS(=O)(=O)c1ccc(C)cc1	0	0	28*	-3	0
O=C(Nc1cccc2ccccc12)N1CCc2ccccc2C1	-1	0	20	-8	0
COc1ccc(-c2c(-c3ccc(O)cc3O)n[nH]c2C(F)(F)F)cc1	0	-2	12	-20	0
COc1cc([N+](=O)[O-])cc(/C=C2/SC(=S)N(Cc3ccccc3)C2=O)c1O	nt	nt	40*	-6	37*
COc1ccc(NC(=S)N2CCN(c3ccc4c(c3)C3CCN(C(=O)OCc5ccccc5)C4C3)CC2)c(OC)c1 (centres undefined)	nt	nt	13	20	5
CC(O)(c1ccc(F)c(F)c1)c1nc(-c2ccccc2)cs1 (centres undefined)	nt	nt	0	4	0
COc1ccc(OC)c(NC(=O)c2cnc3n(c2=O)CCS3)c1	0	0	26*	-15	0
CN(c1ccc(C(=O)Nc2ccccn2)cc1)S(=O)(=O)c1ccccc1	2	4	-10	14	0
CCOC(=O)c1cnc(-n2nc(C)cc2C)nc1N1CC(C)OC(C)C1 (centres undefined)	0	0	24*	-6	0
Cc1noc(C)c1S(=O)(=O)NC(=O)C1(C)CCN1C(=O)C1(c2ccc(Cl)cc2)CC1 (centres undefined)	nt	nt	-4	0	0
COc1ccc(C(=O)NC(=S)NNC(=O)c2ccc(C)cc2)cc1	nt	nt	14	-25	82*
COc1ccccc1-c1cnc(C(O)c2ccc(C)cc2)[nH]1 (centres undefined)	nt	nt	-3	8	1
CCc1ccccc1NC(=O)N1CCc2ccccc2C1	nt	nt	3	0	19*
Cc1ccc(S(=O)(=O)N2C[C@H]3N(C(=O)OC(C)C)N(C(=O)OC(C)C)C[C@H](OC(=O)NCc4ccco4)[C@@]3(O)C2)cc1	nt	nt	-2	10	0
COc1cccc(CN(C)C(=O)c2cc(COc3ccc4ncccc4c3)on2)c1	4	11	44*	-11	19*
Cc1ccc(C=Nc2cc([N+](=O)[O-])ccc2C)s1	1	0	24*	-15	0
SMILES	TRPML3 ag	TRPN1 ag	CHO-K1 Ca antag	M1 PAM parental	M1 ag parental
COc1cccc2cc(C(=O)NCc3ccccc3Cl)c(=O)oc12	nt	nt	6	11	15*
COC(=O)c1ccc(CSc2nc3ccccc3o2)cc1	0	1	29*	-6	0
CC(=O)Oc1c(/C=C(\C#N)C(N)=O)[nH]c2ccccc12	1	4	27*	9	8
N#Cc1c(C(F)(F)F)cc(-c2ccco2)nc1SCc1ccncc1	4	6	4	1	13
Cc1csc(SC(C)C(=O)Nc2ccc3c(c2)OCCO3)n1 (centres undefined)	0	-1	2	-9	0
COc1ccc(C(=O)c2sc(Nc3ccccc3)c(C(=O)Nc3ccc(OC)c(OC)c3)c2N)cc1	1	1	-2	7	1
COC(=O)c1ccc(OC)c(CSc2nnc(COc3ccc(Cl)cc3)o2)c1	1	-1	24*	-6	0
O=C(Cn1nnc(-c2ccccc2)c1COc1ccc2ccccc2c1)NCC1CC1	nt	nt	-2	14	4
Cn1cnnc1SCC(=O)Nc1ccc(Cl)cn1	1	1	33*	-16	0
CCCCC(=O)Nc1ccc(C(=O)Nc2nc(CC(=O)OCC)cs2)cc1	1	4	2	17	21*
O=[N+]([O-])c1ccc(N2CCN(C(=S)Nc3ccc(F)cc3F)CC2)cc1	3	7	24*	-16	11
CC1CCc2c(sc(NC(=O)c3ccc(-c4ccccc4[N+](=O)[O-])o3)c2C#N)C1 (centres undefined)	0	0	-11	7	0
CN(C)c1ccc(-c2csc(C(O)c3ccc(F)c(F)c3)n2)cc1 (centres undefined)	nt	nt	24*	-13	35*
CCOc1cc(CNCCc2ccc(S(N)(=O)=O)cc2)ccc1OCc1ccccc1	2	1	10	4	12
COc1ccc(NC(=O)c2cc(C3CCCCN3C(=O)c3ccccc3)on2)c(C)c1 (centres undefined)	nt	nt	-12	23	0
Nc1[nH]c(C(=O)c2ccccc2)c(-c2ccc(Cl)c(F)c2)c1C(=O)NCCc1c[nH]c2ccccc12	nt	nt	-10	5	1
CC1CN(S(=O)(=O)c2cccc(C(=O)OCc3cc(=O)oc4cc(O)ccc34)c2)CC(C)O1 (centres undefined)	0	1	-1	6	3
O=C(Nc1ncccc1O)c1ccc(Cl)c(S(=O)(=O)N2CCCCC2)c1	nt	nt	38*	-14	0
Cc1ccc(S(=O)(=O)N2CCC(=O)N([C@H](COCc3cccc(C(F)(F)F)c3)C(C)C)CC2)cc1	nt	nt	-39	16	2
O=C(Nc1ccccc1)OCCOc1ccccc1	0	-2	-5	6	0
O=C(CSc1ccc(Cl)cc1)N1N=CCC1c1ccccc1 (centres undefined)	-1	-1	-7	12	2
Cc1ccc(-c2c(C(=O)N/N=C/c3ccsc3)nnn2-c2nonc2N)cc1	nt	nt	-4	2	17*
Cc1ccc(C)c(C(=O)CSc2n[nH]c(-c3ccncc3)n2)c1	1	0	-2	-7	2
COc1cccc(C(=O)c2ccccc2NC(C)=O)c1	nt	nt	-6	14	0
Cn1c(=O)c(C(=O)COc2ccc(C#N)cc2)c(N)n(Cc2ccccc2)c1=O	2	4	-6	2	34*
